Laboratory results from ChEMBL document CHEMBL1121917, “Structure--activity relationships in a broad-spectrum anthelmintic series. Acid chloride phenylhydrazones. 1. Aryl substitutions and chloride variations” (1981).

Tests used:
Mus musculus [1] = species on record: Mus musculus; test: Percent clearance of Nematospiroides dubius from mouse after oral treatment of 7.55 mg/mouse/day; assay type: functional
Summary of the method: (§1)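 Mice naturally carrying Syphacia obvelata were experimentally infected with Nematospiroides dubius and Hymenolepis nana, then grouped after a 2-week prepatency. Finely ground compound was suspended in aqueous 0.10% carboxymethylcellulose, 0.04% polysorbate 80 and 0.0042% polyparaben, and 0.1 mL was given orally by cannula once daily for 4 days to five mice. Necropsy followed 2 days later, scoring presence or absence of each parasite. Control clearance was subtracted from the treated clearance.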

Mus musculus [2] = species on record: Mus musculus; test: Percent clearance of Hymenolepis nana from mouse after oral treatment of 7.5 mg/mouse/day; assay type: functional; summary of the method: as §1
Ovis aries [3] = test: Percent reduction in Trichostrongylus eggs per gram, after treatment with 100 mg/kg dose of compound perorally in sheep; assay type: functional, Egg; details: route oral
Summary of the method: (§2)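 Naturally parasitized lambs, dosed orally either with a suspension by stomach tube or with finely ground compound in gelatin capsules by balling gun. Activity was scored by the clinical test method, meaning a significant fall in helminth egg counts after treatment.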

Ovis aries [4] = test: Percent reduction in Haemonchus eggs per gram, after treatment of 100 mg/kg dose of compound perorally in sheep; assay type: functional, Egg; details: route oral
Summary of the method: (§3)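 Naturally parasitized lambs received compound orally, either as the aqueous suspension by stomach tube or as finely ground powder in gelatin capsules by balling gun. Activity was judged by the clinical test method, as a significant decrease in posttreatment helminth egg counts.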

Ovis aries [5] = test: Percent reduction in Oesophagostomum eggs per gram, after treatment with 100 mg/kg dose of compound perorally in sheep; assay type: functional, Egg; details: route oral
Summary of the method: (§4)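 Naturally parasitized lambs were dosed orally at the stated mg/kg. Dosing was either as a suspension of finely ground compound by stomach tube, or as ground compound weighed into gelatin capsules and given by balling gun. Activity was scored by the clinical test method: the decrease in posttreatment helminth eggs per gram.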

Ovis aries [6] = test: Percent reduction in Ostertagia eggs per gram, after treatment with 100 mg/kg dose of compound perorally in sheep; assay type: functional, Egg; details: route oral; summary of the method: as §4
Ovis aries [7] = test: Percent reduction in Cooperia eggs per gram, after treatment with 100 mg/kg dose of compound perorally in sheep; assay type: functional, Egg; details: route oral; summary of the method: as §3
Ovis aries [8] = test: Percent reduction in Strongyloides eggs per gram, after treatment with 100 mg/kg dose of compound perorally in sheep; assay type: functional, Egg; details: route oral; summary of the method: as §2
Ovis aries [9] = test: Percent reduction in Trichuris eggs per gram, after treatment with 100 mg/kg dose of compound perorally in sheep; assay type: functional, Egg; details: route oral; summary of the method: as §2
Ovis aries [10] = test: Percent reduction in Trichostrongylus eggs per gram, after treatment with 250 mg/kg dose of compound perorally in sheep; assay type: functional, Egg; details: route oral
Ovis aries [11] = test: Percent reduction in Haemonchus eggs per gram, after treatment with 250 mg/kg dose of compound perorally in sheep; assay type: functional, Egg; details: route oral; summary of the method: as §4
Ovis aries [12] = test: Percent reduction in Ostertagia eggs per gram, after treatment with 325 mg/kg dose of compound perorally in sheep; assay type: functional, Egg; details: route oral; summary of the method: as §2
Canis familiaris [13] = species on record: Canis familiaris; test: Percent reduction in Toxascaris eggs per gram, after treatment with 200 mg/dog dose of compound in a single treatment; assay type: functional, Canis lupus familiaris, Egg
Summary of the method: (§5)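 Dogs naturally infected with Toxascaris leonina were experimentally infected with mixed Ancylostoma caninum and Uncinaria stenocephala larvae. Finely ground compound was given orally in gelatin capsules. Three egg count determinations were made before and three after treatment in each experiment.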

Mus musculus [14] = species on record: Mus musculus; test: Percent clearance of Nematospiroides dubius from mouse after oral treatment of 1.87 mg/mouse/day; assay type: functional; summary of the method: as §1
Mus musculus [15] = species on record: Mus musculus; test: Percent clearance of Syphacaia obvelata from mouse after oral treatment of 1.87 mg/mouse/day; assay type: functional; summary of the method: as §1
Ovis aries [16] = test: Percent reduction in Trichostrongylus eggs per gram, after treatment with 400 mg/kg dose of compound perorally in sheep; assay type: functional, Egg; details: route oral; summary of the method: as §2
Ovis aries [17] = test: Percent reduction in Nematodirus eggs per gram, after treatment with 250 mg/kg dose of compound perorally in sheep; assay type: functional, Egg; details: route oral; summary of the method: as §4
Ovis aries [18] = test: Percent reduction in Cooperia eggs per gram, after treatment with 400 mg/kg dose of compound perorally in sheep; assay type: functional, Egg; details: route oral; summary of the method: as §3
Canis familiaris [19] = species on record: Canis familiaris; test: Percent reduction in Uncinaria eggs per gram, after treatment with 200 mg/dog dose of compound in a single treatment; assay type: functional, Canis lupus familiaris, Egg; summary of the method: as §5
Canis familiaris [20] = species on record: Canis familiaris; test: Percent reduction in Uncinaria eggs per gram, after oral treatment of 175 mg/dog dose of compound in a single treatment; assay type: functional, Canis lupus familiaris, Egg
Ovis aries [21] = test: Percent reduction in Trichuris eggs per gram, after treatment with 450 mg/kg dose of compound perorally in sheep; assay type: functional, Egg; details: route oral; summary of the method: as §2
Ovis aries [22] = test: Percent reduction in Trichuris eggs per gram, after treatment with 325 mg/kg dose of compound perorally in sheep; assay type: functional, Egg; details: route oral
Ovis aries [23] = test: Percent reduction in Haemonchus eggs per gram, after treatment with 400 mg/kg dose of compound perorally in sheep; assay type: functional, Egg; details: route oral; summary of the method: as §4
Ovis aries [24] = test: Percent reduction in Trichostrongylus eggs per gram, after treatment with 325 mg/kg dose of compound perorally in sheep; assay type: functional, Egg; details: route oral
Ovis aries [25] = test: Percent reduction in Haemonchus eggs per gram, after treatment with 450 mg/kg dose of compound perorally in sheep; assay type: functional, Egg; details: route oral; summary of the method: as §4
Ovis aries [26] = test: Percent reduction in Trichostrongylus eggs per gram, after treatment with 450 mg/kg dose of compound perorally in sheep; assay type: functional, Egg; details: route oral; summary of the method: as §2
Ovis aries [27] = test: Percent reduction in Haemonchus eggs per gram, after treatment with 325 mg/kg dose of compound perorally in sheep; assay type: functional, Egg; details: route oral; summary of the method: as §4
Ovis aries [28] = test: Percent reduction in Ostertagia eggs per gram, after treatment with 250 mg/kg dose of compound perorally in sheep; assay type: functional, Egg; details: route oral; summary of the method: as §2
Ovis aries [29] = test: Percent reduction in Trichuris eggs per gram, after treatment with 250 mg/kg dose of compound perorally in sheep; assay type: functional, Egg; details: route oral; summary of the method: as §2
Ovis aries [30] = test: Percent reduction in Nematodirus eggs per gram, after treatment with 450 mg/kg dose of compound perorally in sheep; assay type: functional, Egg; details: route oral; summary of the method: as §4
Ovis aries [31] = test: Percent reduction in Moniezia eggs per gram, after treatment with 400 mg/kg dose of compound perorally in sheep; assay type: functional, Egg; details: route oral; summary of the method: as §4
Ovis aries [32] = test: Percent reduction in Ostertagia eggs per gram, after treatment with 400 mg/kg dose of compound perorally in sheep; assay type: functional, Egg; details: route oral; summary of the method: as §2
Ovis aries [33] = test: Percent reduction in Trichuris eggs per gram, after treatment with 400 mg/kg dose of compound perorally in sheep; assay type: functional, Egg; details: route oral; summary of the method: as §2
Ovis aries [34] = test: Percent reduction in Ostertagia eggs per gram, after treatment with 450 mg/kg dose of compound perorally in sheep; assay type: functional, Egg; details: route oral; summary of the method: as §2
Ovis aries [35] = test: Percent reduction in Oesophagostomum eggs per gram, after treatment with 250 mg/kg dose of compound perorally in sheep; assay type: functional, Egg; details: route oral; summary of the method: as §4
Ovis aries [36] = test: Percent reduction in Strongyloides eggs per gram, after treatment with 250 mg/kg dose of compound perorally in sheep; assay type: functional, Egg; details: route oral; summary of the method: as §2
Ovis aries [37] = test: Percent reduction in Strongyloides eggs per gram, after treatment with 325 mg/kg dose of compound perorally in sheep; assay type: functional, Egg; details: route oral; summary of the method: as §2
Canis familiaris [38] = species on record: Canis familiaris; test: Percent reduction in Ancylostoma eggs per gram, after treatment with 200 mg/dog dose of compound in a single treatment; assay type: functional, Canis lupus familiaris, Egg
Summary of the method: (§6)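 Dogs naturally infected with Toxascaris leonina were experimentally infected with mixed Ancylostoma caninum and Uncinaria stenocephala larvae. Finely ground compound was given orally in gelatin capsules. Fecal egg counts were taken three times before and three times after treatment, and activity was taken as the fall in egg counts.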

Ovis aries [39] = test: Percent reduction in Strongyloides eggs per gram, after treatment with 450 mg/kg dose of compound perorally in sheep; assay type: functional, Egg; details: route oral; summary of the method: as §2
Canis familiaris [40] = species on record: Canis familiaris; test: Percent reduction in Ancylostoma eggs per gram, after oral treatment of 175 mg/dog dose of compound in a single treatment; assay type: functional, Canis lupus familiaris, Egg; summary of the method: as §6
Ovis aries [41] = test: Percent reduction in Oesophagostomum eggs per gram, after treatment with 450 mg/kg dose of compound perorally in sheep; assay type: functional, Egg; details: route oral; summary of the method: as §4
Canis familiaris [42] = species on record: Canis familiaris; test: Percent reduction in Toxascaris eggs per gram, after oral treatment of 100 mg/dog dose of compound in a single treatment; assay type: functional, Canis lupus familiaris, Egg; summary of the method: as §5
Canis familiaris [43] = species on record: Canis familiaris; test: Percent reduction in Uncinaria eggs per gram, after oral treatment of 200 mg/dog dose of compound in a single treatment; assay type: functional, Canis lupus familiaris, Egg; summary of the method: as §5
Canis familiaris [44] = species on record: Canis familiaris; test: Percent reduction in Uncinaria eggs per gram, after oral treatment of 100 mg/dog dose of compound in a single treatment; assay type: functional, Canis lupus familiaris, Egg; summary of the method: as §5
Canis familiaris [45] = species on record: Canis familiaris; test: Percent reduction in Toxascaris eggs per gram, after oral treatment of 200 mg/dog dose of compound in a single treatment; assay type: functional, Canis lupus familiaris, Egg; summary of the method: as §5

In the case of O=[N+]([O-])c1ccc(/C(Cl)=N/Nc2ccccc2)cc1, the Parasite_Clearance (Mus musculus [1]) is reported as 0% and the Parasite_Clearance (Mus musculus [2]) is reported as 0%.
Work on Cl/C(=N\Nc1ccc(Cl)c(Cl)c1Cl)c1ccccc1 yielded a Reduction (Ovis aries [3]) of 0%, a Reduction (Ovis aries [4]) of 0% and a Reduction (Ovis aries [5]) of 0%. It also gave a Reduction (Ovis aries [6]) of 0%, a Reduction (Ovis aries [7]) of 89% and a Reduction (Ovis aries [8]) of 95%. The Reduction (Ovis aries [9]) was 0%.
Cl/C(=N\Nc1c(Cl)cc(Cl)cc1Cl)c1ccccc1 gave a Reduction (Ovis aries [10]) of 98%, a Reduction (Ovis aries [11]) of 98% and a Reduction (Ovis aries [12]) of 98%. The Reduction (Canis familiaris [13]) was 67%, the Parasite_Clearance (Mus musculus [14]) was 80% and the Parasite_Clearance (Mus musculus [15]) was 20%. It also gave a Reduction (Ovis aries [16]) of 77%, a Reduction (Ovis aries [17]) of 82% and a Reduction (Ovis aries [18]) of 100%. The Reduction (Canis familiaris [19]) was 59%, the Reduction (Canis familiaris [20]) was 26% and the Reduction (Ovis aries [21]) was 29%. The Reduction (Ovis aries [22]) was 0%, the Reduction (Ovis aries [23]) was 85% and the Reduction (Ovis aries [24]) was 33%. It also gave a Reduction (Ovis aries [25]) of 94%, a Reduction (Ovis aries [26]) of 100% and a Reduction (Ovis aries [27]) of 99%. It also gave a Reduction (Ovis aries [28]) of 100%, a Reduction (Ovis aries [29]) of 63% and a Reduction (Ovis aries [30]) of 63%. It also gave a Reduction (Ovis aries [31]) of 100%, a Reduction (Ovis aries [32]) of 100% and a Reduction (Ovis aries [33]) of 14%. The Reduction (Ovis aries [34]) was 100%, the Reduction (Ovis aries [35]) was 95% and the Reduction (Ovis aries [36]) was 95%. The Reduction (Ovis aries [37]) was 79%, the Reduction (Canis familiaris [38]) was 87% and the Reduction (Ovis aries [39]) was 100%. The Reduction (Canis familiaris [40]) was 31% and the Reduction (Ovis aries [41]) was 0%.
In the case of Cl/C(=N\Nc1ccccc1)c1ccc(I)cc1, the Parasite_Clearance (Mus musculus [14]) is reported as 80%, the Parasite_Clearance (Mus musculus [15]) is reported as 100% and the Reduction (Canis familiaris [42]) is reported as 0%. The Reduction (Canis familiaris [43]) was 63%, the Reduction (Canis familiaris [44]) was 41% and the Reduction (Canis familiaris [45]) was 100%.
